Assay results: ChEMBL document CHEMBL4673199, “Potent and selective A3 adenosine receptor antagonists bearing aminoesters as heterobifunctional moieties” (RSC Med Chem, 2021)

Tests used:
Adenosine receptor A3 = target: T1, Adenosine receptor A3 (Homo sapiens, UniProt P0DMS8); experiment: Displacement of [3H]-HEMADO from human A3 receptor expressed in CHO cell membrane by radioligand binding assay; format: cell membranes
T1 sequence (P0DMS8 whole entry): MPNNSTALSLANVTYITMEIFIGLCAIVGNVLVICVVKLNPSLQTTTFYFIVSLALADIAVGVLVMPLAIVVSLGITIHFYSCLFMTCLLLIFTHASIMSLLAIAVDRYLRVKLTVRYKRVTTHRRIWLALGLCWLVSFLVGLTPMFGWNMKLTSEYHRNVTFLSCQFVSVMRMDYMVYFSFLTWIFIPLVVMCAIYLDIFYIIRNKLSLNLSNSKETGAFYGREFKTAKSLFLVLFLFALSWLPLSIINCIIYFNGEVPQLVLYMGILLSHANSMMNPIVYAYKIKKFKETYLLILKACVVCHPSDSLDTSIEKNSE
Outline: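 Membranes from CHO cells with human receptor: low-speed spin at 1,000 x g, then crude membranes pelleted at 100,000 x g. Resuspended in 50 mM Tris/HCl, 10 mM MgCl2, 1 mM EDTA, pH 8.25, stored at -80 °C. Radioligand at 1 nM; nonspecific binding with 100 µM R-PIA. Ki by SCTFIT, mean of 3-6 replicates.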

Adenosine receptor A2b = target: T2, Adenosine receptor A2b (Homo sapiens, UniProt P29275); experiment: Antagonist activity at human A2B receptor expressed in CHO cell membrane assessed as reduction in NECA-stimulated adenylyl cyclase activity in presence of [alpha32P]ATP; format: functional, cell membranes
T2 sequence (P29275 whole entry): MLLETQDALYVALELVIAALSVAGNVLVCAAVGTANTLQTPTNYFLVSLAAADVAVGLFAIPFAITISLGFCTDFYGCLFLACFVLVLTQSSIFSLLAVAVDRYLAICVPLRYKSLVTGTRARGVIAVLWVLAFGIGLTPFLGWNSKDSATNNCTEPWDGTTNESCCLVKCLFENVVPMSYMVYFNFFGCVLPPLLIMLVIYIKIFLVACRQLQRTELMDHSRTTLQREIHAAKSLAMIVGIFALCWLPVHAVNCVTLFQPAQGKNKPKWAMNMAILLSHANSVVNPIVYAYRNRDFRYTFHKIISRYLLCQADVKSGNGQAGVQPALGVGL

Adenosine receptor A2a = Adenosine receptor A2a (Homo sapiens, UniProt P29274); experiment: Displacement of [3H]-NECA from human A2A receptor expressed in CHO cell membrane by radioligand binding assay; format: cell membranes
Sequence of Adenosine receptor A2a (P29274 whole entry): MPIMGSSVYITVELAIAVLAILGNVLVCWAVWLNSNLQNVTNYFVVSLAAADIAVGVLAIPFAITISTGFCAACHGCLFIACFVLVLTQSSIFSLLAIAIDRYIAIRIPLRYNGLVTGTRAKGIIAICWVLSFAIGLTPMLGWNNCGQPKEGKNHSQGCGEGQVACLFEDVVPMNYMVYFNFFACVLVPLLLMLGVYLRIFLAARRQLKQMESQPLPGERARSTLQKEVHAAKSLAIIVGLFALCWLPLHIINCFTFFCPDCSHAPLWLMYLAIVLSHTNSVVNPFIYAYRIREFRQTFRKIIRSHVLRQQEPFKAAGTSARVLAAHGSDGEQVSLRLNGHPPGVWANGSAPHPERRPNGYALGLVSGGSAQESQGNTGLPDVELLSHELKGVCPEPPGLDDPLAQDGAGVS
Outline: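 Crude membrane fraction from transfected CHO cells, obtained by 1,000 x g then 100,000 x g centrifugation, in 50 mM Tris/HCl pH 7.4, stored at -80 °C. Radioligand at 10 nM; 100 µM R-PIA defined nonspecific binding. Ki computed with SCTFIT, mean of 3-6 replicates.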

Adenosine receptor A1 = target: T3, Adenosine receptor A1 (Homo sapiens, UniProt P30542); experiment: Displacement of [3H]CCPA from human A1 receptor expressed in CHO cell membrane by radioligand binding assay; format: cell membranes
T3 sequence (P30542 whole entry): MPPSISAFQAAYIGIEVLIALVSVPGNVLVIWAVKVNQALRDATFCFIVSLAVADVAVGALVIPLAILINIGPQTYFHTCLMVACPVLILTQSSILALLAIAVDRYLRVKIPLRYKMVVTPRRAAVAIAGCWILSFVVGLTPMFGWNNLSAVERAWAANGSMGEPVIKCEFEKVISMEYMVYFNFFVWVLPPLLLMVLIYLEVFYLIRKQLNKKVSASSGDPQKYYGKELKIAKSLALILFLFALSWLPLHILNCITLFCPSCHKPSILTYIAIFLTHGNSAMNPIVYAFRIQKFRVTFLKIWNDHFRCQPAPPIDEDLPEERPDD
Outline: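 CHO membranes prepared by 1,000 x g clearing, then 100,000 x g sedimentation, resuspended in 50 mM Tris/HCl pH 7.4 and kept at -80 °C. Labelled with 1 nM radioligand; nonspecific binding with theophylline (1 mM). Ki values from SCTFIT, mean of 3-6 replicates.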

Row | SMILES | Ki (Adenosine receptor A3) | IC50 (Adenosine receptor A2b) | Ki (Adenosine receptor A2a) | Ki (Adenosine receptor A1)
1 | CCOC(=O)[C@@H](Cc1c[nH]c2ccccc12)Nc1nc2nn(C)cc2c2nc(-c3ccco3)nn12 | 59.7 nM | – | 889 nM | 1570 nM
2 | CCOC(=O)CCCNc1nc2nn(C)cc2c2nc(-c3ccco3)nn12 | 108 nM | > 10000 nM | 231 nM | 901 nM
3 | COC(=O)[C@@H]1CCCN1c1nc2nn(C)cc2c2nc(-c3ccco3)nn12 | 113 nM | > 10000 nM | 428 nM | 2270 nM
4 | CCOC(=O)C(Nc1nc2nn(C)cc2c2nc(-c3ccco3)nn12)C(O)c1ccccc1 (racemic) | 46.5 nM | > 10000 nM | 376 nM | 882 nM
5 | CCOC(=O)C(CO)Nc1nc2nn(C)cc2c2nc(-c3ccco3)nn12 (racemic) | 17.1 nM | – | 348 nM | 312 nM
6 | CCOC(=O)[C@H](Cc1ccccc1)Nc1nc2nn(C)cc2c2nc(-c3ccco3)nn12 | 50.6 nM | > 10000 nM | 1300 nM | 1820 nM
7 | CCOC(=O)[C@H](Cc1ccc(O)cc1)Nc1nc2nn(C)cc2c2nc(-c3ccco3)nn12 | 24.6 nM | > 10000 nM | 1300 nM | 617 nM

The next molecules have a lower Ki (Adenosine receptor A3) than those just listed; values first:

Row | Ki (Adenosine receptor A3) | IC50 (Adenosine receptor A2b) | Ki (Adenosine receptor A2a) | Ki (Adenosine receptor A1) | SMILES
8 | 0.5 nM | > 10000 nM | 398 nM | 322 nM | CCOC(=O)C(CC(C)C)Nc1nc2nn(C)cc2c2nc(-c3ccco3)nn12 (racemic)
9 | 7.55 nM | > 10000 nM | 2670 nM | 919 nM | CCOC(=O)CC[C@H](Nc1nc2nn(C)cc2c2nc(-c3ccco3)nn12)C(=O)OCC
10 | 15.5 nM | > 10000 nM | 820 nM | 2200 nM | CCOC(=O)C(C)Nc1nc2nn(C)cc2c2nc(-c3ccco3)nn12 (racemic)
11 | 1.06 nM | > 10000 nM | 551 nM | 388 nM | CCCCC(Nc1nc2nn(C)cc2c2nc(-c3ccco3)nn12)C(=O)OCC (racemic)
12 | 1.72 nM | > 10000 nM | 1270 nM | 591 nM | CCOC(=O)C(Nc1nc2nn(C)cc2c2nc(-c3ccco3)nn12)C(C)C (racemic)
13 | 0.306 nM | > 10000 nM | 860 nM | 173 nM | CCOC(=O)C(Nc1nc2nn(C)cc2c2nc(-c3ccco3)nn12)c1ccccc1 (racemic)
14 | 16.3 nM | > 10000 nM | 445 nM | 552 nM | CCOC(=O)C[C@H](Nc1nc2nn(C)cc2c2nc(-c3ccco3)nn12)C(=O)OCC
